Screens from PubChem BioAssay.
bCat nuc transl – modulators of beta-catenin nuclear translocation, primary screen, imaging, HeLa cells, immunofluorescence, high-content. nuclear translocation activity, % at 5 µM. hit rate 0.3% among 190,000. AID 1665, 2009;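 active = nuclear translocation activity above 50% at 5 µM, with a well cell count of 50 or more; inconclusive = wells under 50 cells across six images, flagged as toxic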;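 note: per-cell ratio of nuclear to cytoplasmic median beta-catenin stain intensity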
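Test system: human HeLa cells, endogenous beta-catenin. Times: 24 h compound exposure, 37°C. Measured by: beta-catenin immunofluorescence imaging with DAPI.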
HSV replic up – enhancers of HSV replication in host cells, fold increase, host cell viability; maximum fold increase; hit rate 0.005% among 220,000; HSV replication augmentation in cells; in the data active = maximum fold increase above about 1.5; inconclusive = no clear call, values can overlap the other calls; tested in PC3 cells
MT stabilize HCS – microtubule stabilizers in HeLa cells, primary screen, imaging, high-content imaging | HeLa tubulin immunostaining HCS, 24 h; share of cells brighter than vehicle mean+2SD | % tubulin-high responders, % at 10 µM | hit rate 0.83% among 200,000;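 active = plate Z-score above 3 for both tubulin-high and condensed-nucleus cell shares, with cell loss under 80%, at 10 µM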;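 note: anti alpha tubulin signal scored within the nucleus-defined area of each cell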
INS promoter inh – inhibitors of insulin promoter-driven GFP, primary screen, imaging, TRM-6 cells, eGFP reporter, cell count | inhibition, % at 2 µM | hit rate 0.9% among 130,000 | reporter expression induced with tamoxifen | AID 1273, 2008;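 active = inhibition above the mean plus 3 SD, with well images judged a real hit on visual review, cut at about 60% in these data, passing the limit was not always enough; inconclusive = inhibition over the cutoff but images rejected on review; inactive = inhibition not above the cutoff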
ROMK mod – ROMK potassium channel modulators, primary screen, cell-based, thallium flux, MLSMR library | Tet-inducible ROMK, thallium flux fluorescence; actives lie on both sides | B-score at 10 µM | hit rate 2% among 130,000 | AID 1918, 2009;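 active = signal ratio slope over the read window, or its plate-corrected B-score, at least 3 SD from the plate mean, either direction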;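 note: B-score of the F/F0 ratio slope over 7 to 12 s after thallium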
Target sequence (P48048 whole entry, looked up): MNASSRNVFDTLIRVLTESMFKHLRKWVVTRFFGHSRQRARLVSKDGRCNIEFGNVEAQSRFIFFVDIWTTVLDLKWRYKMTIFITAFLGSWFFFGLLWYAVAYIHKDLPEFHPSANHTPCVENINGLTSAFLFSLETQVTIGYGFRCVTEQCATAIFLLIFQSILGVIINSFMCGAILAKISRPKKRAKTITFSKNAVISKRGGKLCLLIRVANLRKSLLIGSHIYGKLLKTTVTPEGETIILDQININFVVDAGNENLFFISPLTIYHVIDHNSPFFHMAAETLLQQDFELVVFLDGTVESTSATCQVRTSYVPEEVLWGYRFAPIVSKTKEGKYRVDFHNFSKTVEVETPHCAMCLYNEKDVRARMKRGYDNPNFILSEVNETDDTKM
ROMK hit retest – ROMK channel modulator hit retest, confirmation, cell-based, thallium flux, duplicate, resupplied hits; shares compounds with ROMK mod; fluorescence ratio; hits give low values; normalized thallium flux (F/F0 slope) at 10 µM; hit rate 54% among 3,000; AID 1917, 2009;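 active = Flux at 10 µM at least 3 SD below or above vehicle control mean in one or both replicates; inconclusive = no clear call, values can overlap the other calls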
A number is an active result; . = inactive; ? = inconclusive; / = no result shown. An excerpt weighted towards active compounds, which were near 2.4% of everything screened.

SMILES	bCat nuc transl	HSV replic up	MT stabilize HCS	INS promoter inh	ROMK mod	ROMK hit retest
CCn1c(/C=C/c2c(C)[nH]c3ccccc23)nc2ccccc2c1=O	.	.	.	.	/	0.047
COc1ccccc1-n1cnc2cc(NCc3ccco3)ccc21	131	.	32	/	7.9	.
COC(=O)[C@@]1(Cc2ccc(OC)cc2)[C@H]2c3cc(C(=O)N4CCCC4)n(Cc4ccc(OC)c(OC)c4)c3C[C@H]2CN1C(=O)c1ccccc1	/	.	.	.	.	/
O=C1/C(=C/c2cccnc2)CC/C1=C\c1cccnc1	.	.	.	.	.	/
Cc1nc2c3ccccc3n(Cc3ccccc3F)c2s1	.	.	.	.	.	/
CCOC(=O)N1CCN(S(=O)(=O)c2ccc3c(c2)SC(C)C(=O)N3)CC1 (stereo unspecified)	.	/	.	.	/	0.067
O=C(CCNc1ccc(Cc2ccncc2)cc1)c1ccc([N+](=O)[O-])cc1	.	.	.	/	.	/
CCc1ccc(-n2c(=O)c3ccccc3n(CC(=O)NCc3ccco3)c2=O)cc1	.	.	.	.	.	/
CCCCC(CC)CNC(=O)Cn1c(=S)[nH]c2ncccc2c1=O (stereo unspecified)	.	.	.	.	.	/
CN(CC1CCOCC1)C(=O)CC1C(=O)NCCN1Cc1ccc(-c2ccccc2)cc1 (stereo unspecified)	.	.	.	/	-4.1	.
Cc1sc2ncnc(NC3CCN(Cc4ccccc4)CC3)c2c1C	.	.	.	.	-3.7	?
C=CCc1ccccc1OCC(O)CN1CCN(c2ccc(C)cc2)CC1 (stereo unspecified)	.	.	.	/	-2.6	0.056
CC(C)N1CC=C2C(C#N)=C(N)C(C#N)(C#N)[C@H](c3ccoc3)[C@H]2C1	.	?	.	.	/	/
CC1CCN(C(C(=O)NC2CCCCC2)c2cc3c(cc2[N+](=O)[O-])OCO3)CC1 (stereo unspecified)	.	.	.	.	-3.1	0.06
O=C(/C=C/c1ccccc1Cl)c1cccnc1	/	.	.	.	-7.4	0.044
COc1cccc(CN2CCN(Cc3ccc(O)c(OC)c3)CC2CCO)c1 (stereo unspecified)	.	.	.	.	.	/
Cc1ccc(C2C(C#N)=C(N)Oc3n[nH]c(-c4cccs4)c32)cc1 (stereo unspecified)	.	.	.	.	.	/
Cc1ccc(S(=O)(=O)NC(CC(=O)NCc2ccco2)c2ccco2)cc1 (stereo unspecified)	.	.	.	.	2.8	?
Cn1c(SCC(=O)NCCNC(=O)CSc2nnc(C(F)(F)F)n2C)nnc1C(F)(F)F	/	.	.	.	.	/
O=C(c1ccc([N+](=O)[O-])cc1)N1CCSC1c1ccc(Cl)cc1 (stereo unspecified)	.	.	.	.	-3.3	?
Cc1sc(NC(=O)c2ccccc2)c(C(c2ccc(Cl)cc2)N2CCN(CCO)CC2)c1C (stereo unspecified)	/	.	.	.	-2.41	.
Cc1ccc2c(=O)[nH]c(Cc3ccccc3C(=O)O)nc2c1	.	.	/	/	/	/
CCOc1ccc2[nH]c(=O)c(CN(Cc3ccco3)Cc3nnnn3Cc3ccccc3)cc2c1	.	.	.	/	/	/
O=C(O)CCC(NC(=O)C1CCCN1C(=O)OCc1ccccc1)C(=O)O (stereo unspecified)	.	.	.	/	1.5	.
CC(=O)Nc1ccc(S(=O)(=O)NCCCN2CCN(Cc3ccccc3)CC2)cc1Cl	.	.	/	/	-13	.
SMILES	bCat nuc transl	HSV replic up	MT stabilize HCS	INS promoter inh	ROMK mod	ROMK hit retest
CC(C)n1c(=S)[nH]c2scc(-c3cccs3)c2c1=O	.	.	/	/	/	/
CCSc1nccc(-c2nn(-c3ccc(C)cc3)ccc2=O)n1	133	.	50	/	3.1	.
COc1ccc(C(=O)N/N=C/c2ccc(OC)c(CN3CCc4cc(OC)c(OC)cc4C3C)c2)cc1 (stereo unspecified)	.	.	.	/	/	/
C/C(=C\C(=O)c1sccc1Cl)N(C)C	.	.	.	/	.	/
CCOc1cc(C(=O)Nc2ccc(N3CCOCC3)cc2)cc(Br)c1OC	.	.	.	.	3.8	.
O=C(N/N=C/c1ccccc1F)c1ccc(COc2ccccc2Cl)o1	.	.	.	.	/	/
COc1cccc(CNCCc2c[nH]c3ccccc23)c1OCc1ccccc1	.	.	.	/	/	0.0587
O=C(Nc1ccccc1-c1ccccc1)C12CC3CC(CC(C3)C1)C2	.	.	.	.	/	/
Cn1c(NC(=O)/C=C\c2ccccc2)cc(=O)n(C)c1=O	.	.	.	.	.	/
CCn1cc([N+](=O)[O-])c(C(=O)Nc2ccn(Cc3ccccc3F)n2)n1	.	.	.	.	.	/
Cc1cc(C)nc(NC(=O)Cc2ccc(Br)cc2)n1	.	.	.	.	.	/
COc1cccc(-c2cc(C(=O)NCc3cccs3)no2)c1	.	.	/	/	-2.1	.
Cc1ccc([N+](=O)[O-])c(OCCn2cnc3ccccc32)c1	.	.	.	/	-3	?
CCN(CC)S(=O)(=O)c1ccc2c(c1)nc(CCC(=O)Nc1ccc3c(c1)OCO3)n2CC	.	/	.	.	.	/
COc1cc(NC(=O)C2CCCN2C(=O)OCc2ccccc2)cc(OC)c1 (stereo unspecified)	.	.	.	/	.	/
Cc1ccc(CSCC(=O)NCc2ccc(F)cc2)cc1	.	.	.	.	.	/
COc1ccc(NC(=O)CN2C(=O)CSC(C)C2=O)cc1 (stereo unspecified)	.	.	.	/	.	/
Cc1ccc(OCCOCCn2cnc3ccccc3c2=O)c([N+](=O)[O-])c1	.	.	.	.	.	/
COc1ccccc1C1CCN(C(=O)c2cccs2)CC1	.	.	/	/	.	/
Cc1ccc(CNCC(=O)Nc2cccc(S(=O)(=O)NC3=NCCCCC3)c2)cc1	.	.	.	/	-2.6	0.064
CCCCn1c(SCC(=O)Nc2cc(C)on2)nnc1-c1ccco1	.	.	.	.	3.22	.
O=C(C[n+]1cc(-c2ccc(Cl)cc2)n2c1CCC2)Nc1nc(-c2ccc(F)cc2)cs1	.	.	/	/	-5.82	0.0506
O=C(CN1CCC(c2nc3ccccc3s2)CC1)N1CCCCC1	.	.	.	/	.	/
Cc1cc(-c2nn(-c3ccccc3F)cc2CN2CCN(c3ccncc3)CC2)c(C)s1	.	.	.	/	-3.05	0.0635
CCN1CC(CCN2CCOCC2)C(c2ccccc2)(c2ccccc2)C1=O (stereo unspecified)	/	.	/	/	/	/
CC(C)(C)N(NC(=O)Nc1ccc(Cl)c(Cl)c1)C(=O)c1ccccc1	.	.	.	.	/	.
N#Cc1ccc(NC(=O)Nc2ccc(Cl)cc2)cc1	.	.	.	/	/	/
Cc1c(C(=O)NC(C)C)sc2ncn(CC(=O)N3CCC(C)CC3)c(=O)c12	.	.	.	.	/	/
COc1ccc(-n2c(O)c(/C=N/NS(=O)(=O)c3ccc(C)c([N+](=O)[O-])c3)c3ccccc3c2=O)cc1OC	.	?	.	.	-3.28	?
Cc1c(CCCN)c2ccccc2n1Cc1ccccc1	.	.	.	.	-2.9	0.05
